In the library only some 2.3% were active in any assay of this set; here they are far more common.
CHT inh – human CHT choline transport inhibition; Q9GZV3; CHT-expressing cells, membrane potential dye, choline response; stronger effect = lower value; B-score at 10 µM; 310,000 compounds, 0.86% hits;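 active means B-score over 3 SD under the library average, and starting fluorescence ratio not unusually high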;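 further: choline stimulus applied at its EC90 after an EC20 pre-addition; B-score computed on integrated fluorescence ratio after choline addition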
Target sequence (Q9GZV3 whole entry, looked up): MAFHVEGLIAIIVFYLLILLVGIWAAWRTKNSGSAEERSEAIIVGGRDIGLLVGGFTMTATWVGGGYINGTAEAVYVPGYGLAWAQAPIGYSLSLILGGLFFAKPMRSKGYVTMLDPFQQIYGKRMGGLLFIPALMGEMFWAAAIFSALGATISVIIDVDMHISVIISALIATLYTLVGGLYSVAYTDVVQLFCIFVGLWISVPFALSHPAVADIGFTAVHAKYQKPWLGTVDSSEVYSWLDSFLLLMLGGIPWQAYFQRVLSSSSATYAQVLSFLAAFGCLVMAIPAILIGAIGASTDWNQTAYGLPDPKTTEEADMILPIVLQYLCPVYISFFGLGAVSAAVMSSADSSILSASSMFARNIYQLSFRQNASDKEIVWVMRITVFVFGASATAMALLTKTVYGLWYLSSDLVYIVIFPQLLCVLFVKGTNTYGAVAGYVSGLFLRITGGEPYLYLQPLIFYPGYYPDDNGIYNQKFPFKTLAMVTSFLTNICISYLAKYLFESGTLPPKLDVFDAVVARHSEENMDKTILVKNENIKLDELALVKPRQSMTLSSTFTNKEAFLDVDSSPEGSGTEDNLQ
COUP-TFII inh – blocks human COUP-TFII nuclear receptor; HEK293T NGFI-A luciferase reporter, luminescence; inhibition, % at 8.6 µM; 370,000 compounds, 0.7% hits;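 active means inhibition above a per-plate cutoff, mean inhibition of test wells between control levels plus 3 SD, cut at about 38% in these data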;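 further: cells cotransfected with COUP-TFII expression vector driving the NGFI-A reporter; 0% = median of COUP-TF2 test wells and 100% = reporter-only cells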
GalR3 antagonist – blocks the human galanin receptor 3; O60755; 360,000 compounds, 0.44% hits; inhibition, % at 3 µM; HEK293 GalR3-CNG cAMP membrane potential fluorescence; galR3 body fused to GalR1 C-terminus; AID 651719;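 active means inhibition above the screen-wide average plus 3 SD, cut at about 13% in these data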;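 further: forskolin and galanin both at EC90 stimulate the cells; cAMP rise reported by CNG channel membrane potential dye signal; 0% = forskolin plus galanin with DMSO and 100% = forskolin alone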
NR2E3 ag-1 – NR2E3 (human) agonism. AID 2300. Q9Y5X4. inhibition of corepressor binding, % at 4.78 µM. GST-NR2E3/biotin-RetCOR TR-FRET, 1536-well. 320,000 compounds, 0.12% hits;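 active means percent inhibition above the cutoff of mean plus 3 SD of all tested compounds, set per screening campaign, cut at about 20% in these data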;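 further: 0% = DMSO wells and 100% = biotin wells as full block of FRET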
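Assay system: NR2E3–RetCOR corepressor complex. Quantity: 1.35 nM GST-NR2E3. Buffer or medium: pH 7.5 Tris-based buffer. Reagent: biotinylated RetCOR corepressor at 7 nM final. Schedule: 5 h at 4 °C. Detection: TR-FRET, emission read at 617 and 671 nm. Replicates: one well per compound, singlicate testing.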
CHT allo act – allosterically activates the human high affinity choline transporter. CHT-expressing cells, membrane potential dye, choline EC20; stronger effect = higher value; LV-AA mutant CHT in HEK293 cells. B-score at 10 µM. AID 488977. 310,000 compounds, 0.49% hits;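 active means initial fluorescence not abnormally high and integrated response B-score, plate-corrected, over 3 SD above library mean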
NR2E3 ag-2 – activates human NR2E3 receptor | Q9Y5X4 | CHO-S Gal4-NCOR/VP16-NR2E3 two-hybrid, luciferase | inhibition of corepressor binding, % at 3.98 µM | 360,000 compounds, 0.35% hits | AID 602229;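 active means inhibition above the mean of all tested compounds plus 3 SD, cut at about 70% in these data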;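 further: 0% = DMSO with NR2E3 transfected cells and 100% = cells lacking NR2E3 construct; higher means lower luciferase signal from less NR2E3 corepressor binding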
GalR3 conf – confirmation of human galanin receptor 3 antagonists; shares compounds with GalR3 antagonist; HEK293 GalR3 CNG cAMP biosensor, membrane potential fluorescence; galR3 fused to GalR1 carboxy tail; challenged with forskolin and galanin at EC90; inhibition, % at 3 µM; 1,600 compounds, 59% hits; AID 652245;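 active means inhibition above the primary screen's cutoff, the mean inhibition of all screened compounds plus 3 SD, cut at about 13% in these data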;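 further: 0% = forskolin plus galanin and 100% = forskolin alone with DMSO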
CNG parental – counter-screen for GalR3 antagonists: nonspecific agonists in parental HEK-CNG cells | shares compounds with GalR3 antagonist | HEK293-CNG parental cells, cAMP membrane potential fluorescence; normalised: DMSO wells 0%, forskolin wells 100% | activation, % at 3 µM | 1,600 compounds, 10% hits; in the data active means activation above about 1.3%
Numbers without * were called inactive; i = inactive; · = no result given.

SMILES | CHT inh | COUP-TFII inh | GalR3 antagonist | NR2E3 ag-1 | CHT allo act | NR2E3 ag-2 | GalR3 conf | CNG parental
O=C(OC12CCCN(C1)/C(=C/c1cccc(Cl)c1)C2)c1ccc(Cl)cc1 (stereo not given) | · | 3 | · | · | · | · | · | ·
COc1cccc(/C=N/Nc2ccc(S(=O)(=O)O)cc2)c1O | i | -13 | -6 | -1 | i | -8 | · | ·
c1ccc(-n2cnnc2SCc2cn3ccccc3n2)cc1 | i | -3 | 54* | -3 | i | -35 | 2 | 0
O=C(Cc1cc(=O)[nH][nH]1)N/N=C/c1ccccc1C(F)(F)F | · | 0 | · | · | · | · | · | ·
O=C(CSc1nnnn1-c1ccccc1)Nc1nsc(-c2ccccc2)n1 | i | -2 | -7 | 3 | i | -1 | · | ·
COc1ccc(C)cc1NC(=O)c1ccc(NS(=O)(=O)c2cccc3cccnc23)cc1 | i | 14 | 51* | 3 | i | 28 | 85* | 0
O=C(O)c1nn(CCSc2ccccc2F)c(=O)c2ccccc12 | i | -15 | 27* | 2 | i | -26 | 9 | 0
Cc1nnc(SCC(=O)Nc2cccc(S(=O)(=O)N(C)c3ccccc3)c2)s1 | i | 16 | 13* | -2 | i | 18 | 10 | 0
COc1ccccc1NC(=O)CSc1nc(N)c(-c2ccccc2)c(=O)[nH]1 | i | -24 | 46* | 3 | i | -14 | 38* | 1
FC(F)(F)c1cccc(/C=N/NC(=S)NC2CCCCC2)c1 | i | 9 | 90* | 4 | i | -29 | 84* | 2.5*
CCOC(=O)CC[C@@]1(C(=O)OCC)C[C@@H](CC(=O)NCc2cccs2)C(=O)N2CCCC=C21 | · | -8 | · | · | · | · | · | ·
COc1cccc(NC(=O)C2CCCN2C(=O)Nc2cccc3c2OCO3)c1 (stereo not given) | · | -37 | · | · | · | · | · | ·
CC(C)(C)C(=O)Nc1ccc(S(=O)(=O)Nc2ccccn2)cc1 | i | 1 | 1 | 0 | i | 34 | · | ·
COc1ccc(S(=O)(=O)Nc2ccc(-n3cnnn3)cc2)cc1Br | · | 6 | 0 | · | · | 0 | · | ·
CCCCCC[C@H](CN(CCCC)S(C)(=O)=O)c1ccccc1 | · | 14 | · | · | · | · | · | ·
CCc1ccc(C(=O)CSc2ncn[nH]2)cc1 | i | 0 | 54* | -4 | i | -64 | 22* | 0
COc1cc2c(cc1NC(=O)CSc1nnc(COc3ccccc3)n1Cc1ccco1)oc1ccccc12 | · | -2 | · | · | · | · | · | ·
N#C/C(=C/c1cn(-c2ccccc2)nc1-c1cccc(OCc2ccccc2)c1)C(=O)NCCCn1ccnc1 | i | 12 | 3 | 3 | i | -21 | · | ·
C#CCNC(=O)C[C@@H]1C(=O)N(CC=C)/C2=C/CCCCC[C@]21C(=O)OCC | · | 12 | · | · | · | · | · | ·
CCn1c(O)c(/C=N/N=C2CCCCC2)c2cc(C3=NNC(=O)CC3)ccc21 | i | 13 | 25* | -3 | i | 1 | 6 | 0
O=C(CNCc1ccc(F)cc1)Nc1ccccc1[N+](=O)[O-] | i | 2 | 24* | 0 | i | -7 | 10 | 0
CCCCN1CCN(C(=O)C2CCCN(C(=O)c3ccc4c(c3)NC(=O)CS4)C2)CC1 (stereo not given) | · | -21 | · | · | · | · | · | ·
COc1cccc(-c2cc(C(=O)Nc3ccc(N(C)C(C)=O)cc3)c3cc(Br)ccc3n2)c1 | i | -24 | 19* | -2 | i | -23 | 10 | 1.4*
COc1cc(C(Nc2ccc(S(=O)(=O)NCC3CCCO3)cc2)C(=O)NC(C)(C)C)cc(OC)c1OC (stereo not given) | i | -8 | 16* | -1 | i | 6 | 10 | 0

Screens (PubChem BioAssay)
